Assay results from ChEMBL document CHEMBL1123823, “[1-Desamino, 7-lysine, 8-arginine]vasotocin: attachment of reporter groups and affinity ligands through the lysine side chain” (J Med Chem, 1987).
Where a SMILES comes first, the peptide text is derived from it. Bridges are numbered along the chain shown (N, C = ends). [ ]: non-standard residue; d: D form. The star is where a group is joined. Benzoyl(4-N3) = [N-]=[N+]=Nc1ccc(C(=O)*)cc1; Mpa = O=C(O)CCS

Columns and labels:
[1] = Toad bladder hydroosmotic activity was determined; type: functional; conditions: read-out: ED50 (the source's name)
Summary of the method: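 Osmometric measurement of bladder water permeability. Bladders were suspended in humidified air, and paper disks holding 8 μL of hypertonic Ringer's, with or without peptide at various concentrations, were placed on the outer surface of the bladder wall. The Ringer's contained NaCl 110, KCl 3.5, CaCl₂ 1, MgCl₂ 1, glucose 5.5 and Tris-HCl 10 mmol/L, pH 7.5, 236 mOsm/kg H₂O. Dose-response curves were constructed.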

Rattus norvegicus [2] = experiment: Antidiuretic activity was determined in water loaded, ethanol-anesthetized rats.; type: functional, Urine
Rattus norvegicus [3] = experiment: (§1) Pressor activity was determined in urethane-anesthetized, phenoxybenzamine treated rats.; type: functional
Rattus norvegicus [4] = experiment: as §1; type: functional, organism-based; conditions: read-out: pA2 (converted)

Row | EC50 [1] [nM] | Structure (SMILES) | Antidiuretic activity (Rattus norvegicus [2]) [U/mg] | Pressor activity (Rattus norvegicus [3]) [U/mg] | Kb (Rattus norvegicus [4]) [nM]
1 | 22 | CC[C@H](C)[C@@H]1NC(=O)[C@H](Cc2ccc(O)cc2)NC(=O)CCSSC[C@@H](C(=O)N[C@@H](CCCCN)C(=O)N[C@@H](CCCN=C(N)N)C(=O)NCC(N)=O)NC(=O)[C@H](CC(N)=O)NC(=O)[C@H](CCC(N)=O)NC1=O ([Mpa]YIQNCKRG-NH2; disulfide 1-6) | 29 | 0 | –
2 | 210 | CC[C@H](C)[C@@H]1NC(=O)[C@@H](Cc2ccc(O)cc2)NC(=O)CCSSC[C@@H](C(=O)N[C@H](CCCCNC(=O)CCCCC2SCC3NC(=O)NC32)C(=O)N[C@@H](CCCN=C(N)N)C(=O)NCC(N)=O)NC(=O)[C@H](CC(N)=O)NC(=O)[C@@H](CCC(N)=O)NC1=O (stereo partly drawn) | 4.3 | 0 | –
3 | – | CC[C@H](C)[C@@H]1NC(=O)[C@H](Cc2ccc(O)cc2)NC(=O)[C@@H](N)CSSC[C@@H](C(=O)N2CCC[C@H]2C(=O)N[C@@H](CCCN=C(N)N)C(=O)NCC(N)=O)NC(=O)[C@H](CC(N)=O)NC(=O)[C@H](CCC(N)=O)NC1=O [VASOTOCIN] (H-CYIQNCPRG-NH2; disulfide 1-6) | 231 | 160 | –
4 | – | CC[C@H](C)[C@@H]1NC(=O)[C@H](Cc2ccc(O)cc2)NC(=O)CCSSC[C@@H](C(=O)N[C@@H](CCCCNC(=O)c2ccc(N=[N+]=[N-])cc2)C(=O)N[C@@H](CCCN=C(N)N)C(=O)NCC(N)=O)NC(=O)[C@H](CC(N)=O)NC(=O)[C@H](CCC(N)=O)NC1=O ([Mpa]YIQNCK(Benzoyl(4-N3))RG-NH2; disulfide 1-6) [listing 1 of 2 here] | – | – | 251
5 | – | CC[C@H](C)[C@@H]1NC(=O)[C@H](Cc2ccc(O)cc2)NC(=O)CCSSC[C@@H](C(=O)N[C@@H](CCCCNC(=O)c2ccc(N=[N+]=[N-])cc2)C(=O)N[C@@H](CCCN=C(N)N)C(=O)NCC(N)=O)NC(=O)[C@H](CC(N)=O)NC(=O)[C@H](CCC(N)=O)NC1=O ([Mpa]YIQNCK(Benzoyl(4-N3))RG-NH2; disulfide 1-6) [listing 2 of 2 here] | 19.7 | – | –
6 | – | CC[C@H](C)[C@@H]1NC(=O)[C@H](Cc2ccc(O)cc2)NC(=O)CCSSC[C@@H](C(=O)N2CCC[C@H]2C(=O)N[C@@H](CCCN=C(N)N)C(=O)NCC(N)=O)NC(=O)[C@H](CC(N)=O)NC(=O)[C@H](CCC(N)=O)NC1=O ([Mpa]YIQNCPRG-NH2; disulfide 1-6) | 890 | 256 | –

Row | Structure (SMILES) | EC50 [1] [nM] | Antidiuretic activity (Rattus norvegicus [2]) [U/mg] | Pressor activity (Rattus norvegicus [3]) [U/mg] | Kb (Rattus norvegicus [4]) [nM]
7 | N=C(N)NCCC[C@H](NC(=O)[C@@H]1CCCN1C(=O)[C@@H]1CSSC[C@H](N)C(=O)N[C@@H](Cc2ccc(O)cc2)C(=O)N[C@@H](Cc2ccccc2)C(=O)N[C@@H](CCC(N)=O)C(=O)N[C@@H](CC(N)=O)C(=O)N1)C(=O)NCC(N)=O [VASOPRESSIN] | 9.5 | – | – | –
